Measurements taken from ChEMBL document CHEMBL4339193, “Phenotypic Screening-Based Identification of 3,4-Disubstituted Piperidine Derivatives as Macrophage M2 Polarization Modulators: An Opportunity for Treating Multiple Sclerosis” (J Med Chem, 2019).
Active and inactive are the calls of the source. No cut-off for these calls is given here.

How the values were obtained:
RAW264.7 [1] = test: Modulation of M1 polarization in mouse RAW264.7 cells assessed as change in Mcp1 mRNA expression at 300 nM measured after 24 hrs by qRT-PCR analysis relative to control; type: functional, cell-based; details: RAW264.7, 24 h, read-out: FC
In short: (§1)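 RAW264.7 cells (DMEM, 10% FBS) exposed 24 h to 300 nM compound alone; LPS 50 ng/ml as positive control. Mcp1 mRNA by qRT-PCR; fold change = dosed group level / control group level.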

RAW264.7 [2] = test: Modulation of M2 polarization in mouse RAW264.7 cells assessed as change in Arg1 mRNA expression at 300 nM measured after 24 hrs by qRT-PCR analysis relative to control; type: functional
In short: (§2)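 RAW264.7 cells (DMEM, 10% FBS) given 300 nM compound for 24 h; IL-4 20 ng/ml as positive control. Arg1 mRNA measured by qRT-PCR; fold change = expression in dosed group / expression in untreated control.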

RAW264.7 [3] = test: Modulation of M2 polarization in mouse RAW264.7 cells assessed as up regulation of Arg1 mRNA expression at 300 nM measured after 24 hrs by qRT-PCR analysis; type: functional, cell-based; in short: as §2
RAW264.7 [4] = test: Modulation of M1 polarization in mouse RAW264.7 cells assessed as up regulation of Mcp1 mRNA expression at 300 nM measured after 24 hrs by qRT-PCR analysis; type: cell-based; details: raw264.7, 24 h, 0.3 µM; in short: as §1

SMILES	fold induction at 0.3 µM (RAW264.7 [1])	fold change (FC) (RAW264.7 [2])	Activity (RAW264.7 [3])	Activity (RAW264.7 [4])
O=C(NCCN1CCC(c2ccccc2)CC1)c1ccc(-c2cc[nH]n2)cc1	2.14	3.92	–	–
CC(C)C[C@H](NC(=O)[C@H](Cc1ccccc1)NC(=O)C[C@H](NC(=O)c1ccc2ccccc2c1)c1ccccc1)C(=O)[C@]1(C)CO1	–	–	Active	–
O=C(Nc1n[nH]c(=O)c2ccccc12)c1cccc(C(=O)N2CCN(C(=O)C3CC3)CC2)c1	–	–	Active	–
COc1ccc(NC(=O)c2ccc(-c3ccnn3C)cc2F)cc1	2.16	3.86	–	–
Cl.Cn1ncc(Br)c1-c1ccc(C(=O)N[C@@H]2CNCC[C@H]2c2ccc(F)c(F)c2)cn1	1.32	0.56	–	–
Cn1nccc1-c1ccc(C(=O)Nc2ccc(F)cc2)c(F)c1	2.01	1.63	–	–
Cc1cc(-c2ccnn2C)cnc1C(=O)N[C@@H]1CNCC[C@H]1c1cccc(F)c1.Cl	1.99	0.95	–	–
Cl.Cn1ncc(Cl)c1-c1ccc(C(=O)N[C@@H]2CNCC[C@H]2c2ccc(Cl)c(C(F)(F)F)c2)c(F)c1	3.54	10.33	–	–
Cn1ncc(Br)c1-c1ccc(C(=O)N[C@@H]2CNCC[C@H]2c2ccc(F)c(F)c2)cc1.O=C(O)C(O)C(O)C(=O)O	1.77	2.27	–	–
Cl.Cn1nccc1-c1ccc(C(=O)N[C@@H]2CNCC[C@H]2c2ccc(F)c(F)c2)cn1	1.23	0.85	–	–
Cl.Cn1nccc1-c1ccc(C(=O)N[C@H]2CNCC[C@@H]2c2cccc(F)c2)c(F)c1	1.76	0.31	–	–
O=C(NCC(c1ccccc1F)N1CCCC1)c1ccc(-c2cc[nH]n2)cc1 (stereo unspecified)	1.34	1.09	–	–
Cl.Cn1ncc(Cl)c1-c1ccc(C(=O)N[C@@H]2CNCC[C@H]2c2ccc(F)c(F)c2)cc1	1.5	1.97	–	–
Cc1cc(-c2c(Br)cnn2C)cnc1C(=O)N[C@@H]1CNCC[C@H]1c1cccc(F)c1.Cl	1.63	0.71	–	–
Cl.Cn1nccc1-c1ccc(C(=O)N[C@@H]2CNCC[C@H]2c2ccc(Cl)c(C(F)(F)F)c2)cc1Cl	1.49	5.08	–	–
Cl.Cn1ncc(Cl)c1-c1ccc(C(=O)N[C@@H]2CNCC[C@H]2c2ccc(F)c(F)c2)cc1Cl	1.16	1.72	–	–
COc1ccc(S(=O)(=O)Nc2ccc(OC)c(-c3ccc(O)cc3)c2)cc1	–	–	Active	–
Cl.Cn1ncc(Cl)c1-c1ccc(C(=O)N[C@@H]2CNCC[C@H]2c2ccc(Cl)c(C(F)(F)F)c2)cc1	5.08	2.82	–	–
Cl.Cn1nccc1-c1ccc(C(=O)N[C@H]2CCCNC2)c(F)c1	2.26	2.11	–	–
Cn1nccc1-c1ccc(C(=O)N[C@@H]2CNCC[C@H]2c2ccc(F)c(F)c2)cc1.O=C(O)C(O)C(O)C(=O)O	0.9	3.42	–	–
Cl.Cn1ncc(Cl)c1-c1ccc(C(=O)N[C@@H]2CNCC[C@H]2c2ccc(F)c(F)c2)cn1	1.01	0.27	–	–
COc1cccc(-c2noc(-c3nn(-c4ccc(Cl)cc4)c4ccccc34)n2)c1	–	–	Active	–
Cc1cc(C(=O)N[C@@H]2CNCC[C@H]2c2cccc(F)c2)ccc1-c1c(Br)cnn1C.Cl	1.89	6.54	–	–
O=C(NCCN1CCCC(c2ccccc2)C1)c1ccc(-c2ccn[nH]2)cc1 (stereo unspecified)	1.52	1.48	–	–

SMILES	fold induction at 0.3 µM (RAW264.7 [1])	fold change (FC) (RAW264.7 [2])	Activity (RAW264.7 [3])	Activity (RAW264.7 [4])
Cc1ccc(C(=O)N[C@@H]2CNCC[C@H]2c2cccc(F)c2)s1.Cl	1.54	1.44	–	–
Cl.O=C(N[C@@H]1CNCC[C@H]1c1cccc(F)c1)c1ccc(F)cc1	1.64	0.91	–	–
Cn1nccc1C(=O)N1CC(c2cc(F)cc(F)c2)C2[C@H]1C1CCN2CC1 (single isomer, unassigned)	1.4	1.16	–	–
Cc1cc(C(=O)N[C@@H]2CNCC[C@H]2c2cccc(F)c2)ccc1-c1c(Cl)cnn1C.Cl	2.44	8.35	–	–
Cl.Cn1ncc(Br)c1-c1ccc(C(=O)N[C@@H]2CNCC[C@H]2c2cccc(F)c2)nc1	1.14	0.78	–	–
Cl.Cn1nccc1-c1ccc(C(=O)N[C@@H]2CNCC[C@H]2c2cccc(F)c2)c(F)c1	1.54	10.05	Active	Non-Toxic
Cc1cc(-c2ccnn2C)cnc1C(=O)N[C@@H]1CNCC[C@H]1c1ccc(Cl)c(C(F)(F)F)c1.Cl	1.37	0.4	–	–
COc1ccccc1C(=O)N[C@@H]1CNCC[C@H]1c1cccc(F)c1.Cl	1.42	1.32	–	–
CCNC(=O)c1ccc(-c2ccnn2C)cc1F	1.83	2.31	–	–
O=C(NCCN1CCC(c2ccccc2)C1)c1ccc(-c2cc[nH]n2)cc1 (stereo unspecified)	1.86	2.22	–	–
Cc1ccc(C(=O)N[C@@H]2CNCC[C@H]2c2cccc(F)c2)o1.Cl	1.89	1.76	–	–
CCN(CC)C(=O)c1ccc(-c2ccnn2C)cc1F	1.97	1.96	–	–
Cl.Cn1nccc1-c1ccc(C(=O)N[C@@H]2CNCC[C@H]2c2ccc(F)c(F)c2)c(F)c1	0.39	3.99	–	–
Cl.Cn1nccc1C(=O)N[C@@H]1CNCC[C@H]1c1cccc(F)c1	2.05	1.62	–	–
Cc1cc(C(=O)N[C@@H]2CNCC[C@H]2c2ccc(Cl)c(C(F)(F)F)c2)ccc1-c1c(Cl)cnn1C.Cl	4.85	1.82	–	–
O=C1NCCN(C(=O)c2ccc(-c3cc[nH]n3)cc2)C1Cc1ccccc1 (stereo unspecified)	1.53	1.33	–	–
Cl.Cn1ncc(Br)c1-c1ccc(C(=O)N[C@@H]2CNCC[C@H]2c2cccc(F)c2)cc1Cl	2.05	10.12	–	–
Cc1ccc([C@@H]2CN(C(=O)c3ccc(-c4ccn[nH]4)cc3)C[C@H]2N(C)C)cc1	1.24	4.85	–	–
Cc1ccc(S(=O)(=O)N2CCN(c3nc4ccccc4nc3S(=O)(=O)c3ccc(F)cc3)CC2)cc1	–	–	Active	–
Cl.O=C(N[C@@H]1CNCC[C@H]1c1cccc(F)c1)c1ccccc1F	1.72	1.01	–	–
Cn1nccc1C(=O)N1C[C@@H](c2cc(F)cc(F)c2)[C@@H]2[C@H]1C1CCN2CC1	1.95	2.22	–	–
CC(=O)N[C@@H]1Cc2ccccc2[C@H]1NC(=O)c1cn[nH]c1-c1cccc(F)c1	2.14	0.8	–	–
CN(CC1Cc2ccccc2CN1C)C(=O)c1ccc(-c2ccn[nH]2)cc1 (stereo unspecified)	1.14	2.35	–	–
